{
  "source": "ChEMBL document CHEMBL3860044",
  "about": "“The Rational Design, Synthesis, and Antimicrobial Properties of Thiophene Derivatives That Inhibit Bacterial Histidine Kinases” (J Med Chem, 2016)",
  "key": {"Staphylococcus aureus [1]": {"system": "Staphylococcus aureus", "experiment": "Antimicrobial activity against methicillin-resistant Staphylococcus aureus USA300 TCH1516 after 20 hrs by two fold serial broth dilution method", "assay_type": "functional", "settings": "USA300_TCH1516, 20 h", "how_it_was_run": "(§1)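 Two-fold serial broth dilution per CLSI in LB, BHI or THB broth, (3–7) × 10⁵ cfu/mL per well, compound 0.5 to 128 µg/mL, 20 h at 37 °C. MIC is the lowest concentration with no growth. For MBC (>99.99% kill), 10 µL from wells without growth are spotted on agar and read the next day as spots with fewer than 5 colonies.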"}, "Staphylococcus aureus [2]": {"system": "Staphylococcus aureus", "experiment": "Inhibition of histidine kinase in methicillin-resistant Staphylococcus aureus isolate C1BP13 assessed as adjuvant activity for restoration of penicillin G induced bactericidal activity by measuring penicillin G MBC at 50 ug/ml by broth microdilution method (reference value: >8 ug/ml)", "how_it_was_run": "(§2)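 Clinical resistant isolates and quality control strains (S. aureus ATCC 29213, E. coli ATCC 25922) are tested by EUCAST broth microdilution with a 10⁶ bacteria/mL inoculum, in triplicate, with or without a fixed adjuvant concentration. For MBC, the MIC dilution and at least two more concentrated dilutions are plated and CFU/mL counted.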"}, "Bacillus subtilis": {"system": "Bacillus subtilis", "experiment": "Inhibition of Bacillus subtilis cytoplasmic Walk CA domain (204 to 612 residues) autophosphorylation at 1 mM preincubated for 5 mins followed by [gamma-32P] ATP addition measured after 3 mins by SDS-PAGE based phosphor imaging method", "how_it_was_run": "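Screen used cytoplasmic WalK fragments. 2 µM kinase in Epps buffer pH 8.5 with 20 mM MgCl2, 0.1 mM EDTA and 5% glycerol. Compound at 1 mM final in 10% DMSO, added 5 min before ATP (1 mM final including [γ-32P]ATP). Stopped with SDS loading buffer, run on SDS-PAGE, read by phosphorimaging.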"}, "[3]": {"experiment": "Antimicrobial activity against Bacillus subtilis JH642 after 20 hrs by two fold serial broth dilution method", "assay_type": "functional, Bacillus subtilis subsp. subtilis str. JH642", "how_it_was_run": "as §1"}, "Streptococcus agalactiae [4]": {"system": "Streptococcus agalactiae", "experiment": "Bactericidal activity against Streptococcus agalactiae COH1 GBS after 20 hrs by two fold serial broth dilution method", "assay_type": "functional", "how_it_was_run": "(§3)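 2-fold serial broth dilution per CLSI in LB, BHI or THB; inoculum (3–7) × 10⁵ cfu/mL; compound 0.5 to 128 µg/mL; 20 h at 37 °C. MIC taken as lowest concentration with no visible growth. For MBC (>99.99% kill), 10 µL from wells without growth spotted on agar; read next day as spots with fewer than 5 colonies.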"}, "Staphylococcus aureus [5]": {"system": "Staphylococcus aureus", "experiment": "(§4) Inhibition of histidine kinase in methicillin-resistant Staphylococcus aureus isolate C1BP13 assessed as adjuvant activity for restoration of cloxacillin induced antibacterial activity by measuring cloxacillin MIC at 50 ug/ml by broth microdilution method (reference value: >8 ug/ml)", "how_it_was_run": "as §2"}, "[6]": {"system": "Bacillus subtilis subsp. subtilis str. JH642", "experiment": "Bactericidal activity against Bacillus subtilis JH642 assessed as clearing of bacterial culture at 50 ug/ml upto 9 hrs", "assay_type": "functional", "how_it_was_run": "(§5)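 B. subtilis JH642 grown overnight in LB, diluted into 20 mL LB at OD600 0.05, grown at 37 °C. Compound added at OD600 0.5–0.6. OD600 followed before and after addition over several hours. Vancomycin served as bactericidal control and chloramphenicol as bacteriostatic control.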"}, "[7]": {"experiment": "Bactericidal activity against Streptococcus pyogenes M1 GAS 5448 after 20 hrs by two fold serial broth dilution method", "assay_type": "functional", "how_it_was_run": "as §3"}, "Escherichia coli [8]": {"system": "Escherichia coli", "experiment": "Antimicrobial activity against Escherichia coli MG1655 after 20 hrs by two fold serial broth dilution method", "assay_type": "functional", "settings": "K-12 substr. MG1655, 20 h", "how_it_was_run": "as §1"}, "Escherichia coli [9]": {"system": "Escherichia coli", "experiment": "Inhibition of histidine kinase in cephalosporin-resistant/ESBL producing Escherichia coli isolate ARS 108 assessed as adjuvant activity for restoration of cefotaxime induced bactericidal activity by measuring cefotaxime MBC at 50 ug/ml by broth microdilution method (reference value: >8 ug/ml)", "how_it_was_run": "as §2"}, "[10]": {"experiment": "Antimicrobial activity against Salmonella enterica 14028S after 20 hrs by two fold serial broth dilution method", "assay_type": "functional", "how_it_was_run": "as §1"}, "[11]": {"experiment": "Inhibition of Enterococcus faecalis Hexa-his-tagged IreK autophosphorylation expressed in Escherichia coli BL21(DE3) preincubated for 5 mins followed by [gamma-32P] ATP addition measured after 15 mins by SDS-PAGE based phosphor imaging method", "how_it_was_run": "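His6-IreK expressed in E. coli BL21(DE3) with IPTG at 16 °C and purified by Ni-NTA. Autophosphorylation run as for the histidine kinases: 0.5 µM kinase, 2.5 µM ATP with [γ-32P]ATP, compound 0–800 µM added before ATP.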"}, "Listeria monocytogenes": {"system": "Listeria monocytogenes", "experiment": "Bactericidal against Listeria monocytogenes 10403S after 20 hrs by two fold serial broth dilution method", "assay_type": "functional", "how_it_was_run": "as §3"}, "Streptococcus agalactiae [12]": {"system": "Streptococcus agalactiae", "experiment": "Antimicrobial activity against Streptococcus agalactiae COH1 GBS after 20 hrs by two fold serial broth dilution method", "assay_type": "functional", "how_it_was_run": "as §3"}, "Escherichia coli [13]": {"system": "Escherichia coli", "experiment": "Inhibition of histidine kinase in ofloxacin-resistant Escherichia coli isolate G02 assessed as adjuvant activity for restoration of ofloxacin induced antibacterial activity by measuring ofloxacin MIC at 50 ug/ml by broth microdilution method (reference value: >16 ug/ml)", "how_it_was_run": "as §2"}, "[14]": {"experiment": "Inhibition of Escherichia coli DNA gyrase supercoiling activity using relaxed pUC19 DNA as substrate after 30 mins by agarose gel electrophoresis", "how_it_was_run": "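E. coli gyrase (1 U) with 75 ng relaxed pUC19 in kit buffer with 2% DMSO. Compound at 6.25–800 µM final, ciprofloxacin as control. Incubated 30 min at 37 °C, stopped with loading dye, supercoiling read by agarose gel electrophoresis.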"}, "Escherichia coli [15]": {"system": "Escherichia coli", "experiment": "Inhibition of histidine kinase in amoxicillin-resistant Escherichia coli isolate G28 harboring beta-lactamase assessed as adjuvant activity for restoration of cefotaxime induced antibacterial activity by measuring cefotaxime MIC at 50 ug/ml by broth microdilution method (reference value: >16 ug/ml)", "how_it_was_run": "as §2"}, "[16]": {"experiment": "Inhibition of Bacillus subtilis JH642 Hexa-his-tagged ResE cytoplasmic domain (203 to 589 residues) autophosphorylation expressed in Escherichia coli BL21(DE3) preincubated for 5 mins followed by [gamma-32P] ATP addition measured after 8 to 60 mins by SDS-PAGE based phosphor imaging method", "set-up": "species or system Bacillus subtilis subsp. subtilis str. JH642", "how_it_was_run": "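His6-ResE purified by Ni-NTA after IPTG induction (1 mM, 16 °C). For IC50: 0.5 µM kinase in Epps pH 8.5, MgCl2, EDTA, glycerol buffer; compound 0–800 µM (two-fold steps), DMSO held constant, 5 min before ATP at 2.5 µM final, cold:hot ratio 1:10. Stopped with SDS loading buffer after 8 min; SDS-PAGE, phosphorimaging, densitometry.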"}, "[17]": {"system": "Bacillus subtilis subsp. subtilis str. JH642", "experiment": "Bactericidal activity against Bacillus subtilis JH642 assessed as bacterial cell lysis at 50 ug/ml upto 9 hrs", "assay_type": "functional", "how_it_was_run": "as §5"}, "Staphylococcus aureus [18]": {"system": "Staphylococcus aureus", "experiment": "as §4, with “penicillin G-resistant” for “methicillin-resistant”, “C1P15 harboring penicillinase” for “C1BP13”, “penicillin G” for “cloxacillin”", "how_it_was_run": "as §2"}, "Enterococcus faecalis [19]": {"system": "Enterococcus faecalis", "experiment": "Antimicrobial activity against Enterococcus faecalis V583 after 20 hrs by two fold serial broth dilution method", "assay_type": "functional", "settings": "V583, 20 h", "how_it_was_run": "as §3"}, "Enterococcus faecalis [20]": {"system": "Enterococcus faecalis", "experiment": "Bactericidal activity against Enterococcus faecalis V583 after 20 hrs by two fold serial broth dilution method", "assay_type": "functional", "how_it_was_run": "as §3"}},
  "note": "The source made the active and inactive calls. The calls are words filed in the database; no cut-off is given here.",
  "data": [
    {"smiles": "O=[N+]([O-])c1ccc(-c2ccccc2O)s1", "values": [
      {"measurement": "MIC", "setting": "Staphylococcus aureus [1]", "result": 16, "unit": "µg/mL"},
      {"measurement": "MBC", "setting": "Staphylococcus aureus [2]", "result": 4, "unit": "µg/mL"},
      {"measurement": "inhibition", "setting": "Bacillus subtilis", "result": "Active"},
      {"measurement": "MIC", "setting": "[3]", "result": 7, "unit": "µg/mL"},
      {"measurement": "MBC99.99", "setting": "Streptococcus agalactiae [4]", "result": ">32", "unit": "µg/mL"},
      {"measurement": "MIC", "setting": "Staphylococcus aureus [5]", "result": "< 0.015", "unit": "µg/mL"},
      {"measurement": "Activity", "setting": "[6]", "result": "Active"},
      {"measurement": "MBC99.99", "setting": "[7]", "result": 32, "unit": "µg/mL"},
      {"measurement": "MIC", "setting": "Escherichia coli [8]", "result": 32, "unit": "µg/mL"},
      {"measurement": "MBC", "setting": "Escherichia coli [9]", "result": "> 8", "unit": "µg/mL"},
      {"measurement": "MIC", "setting": "[10]", "result": 32, "unit": "µg/mL"},
      {"measurement": "IC50", "setting": "[11]", "result": "> 800", "unit": "µM"},
      {"measurement": "MBC99.99", "setting": "Listeria monocytogenes", "result": ">64", "unit": "µg/mL"},
      {"measurement": "MIC", "setting": "Streptococcus agalactiae [12]", "result": 16, "unit": "µg/mL"},
      {"measurement": "MIC", "setting": "Escherichia coli [13]", "result": "< 0.015", "unit": "µg/mL"},
      {"measurement": "IC50", "setting": "[14]", "result": "≥ 400", "unit": "µM"},
      {"measurement": "MIC", "setting": "Escherichia coli [15]", "result": 0.03, "unit": "µg/mL"},
      {"measurement": "IC50", "setting": "[16]", "result": 124, "unit": "µM"},
      {"measurement": "Activity", "setting": "[17]", "result": "Active"},
      {"measurement": "MIC", "setting": "Staphylococcus aureus [18]", "result": "< 0.015", "unit": "µg/mL"},
      {"measurement": "MIC", "setting": "Enterococcus faecalis [19]", "result": 32, "unit": "µg/mL"},
      {"measurement": "MBC99.99", "setting": "Enterococcus faecalis [20]", "result": ">64", "unit": "µg/mL"}
    ]}
  ]
}
